Results reported in ChEMBL document CHEMBL4689842, “EUbOPEN Chemogenomics Library wave 1” (2021).

Legend:
[1] = tested on: U2OS; assay: Multiplex assay against U2OS; assay type: toxicity, cell-based; conditions: human
Procedure, shortened: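 At seeding, live cells were stained with Hoechst33342, BioTracker Green Microtubule Cytoskeleton Dye, MitoTracker Red and Annexin V Alexa Fluor 680. After compound addition they were imaged on a CQ1 microscope at 37°C and 5% CO2, and CellPathfinder machine-learning gating sorted them into Hoechst high-intensity objects or normal cells, with normal cells further split into healthy, pyknosed or fragmented nuclei and pyknosed cells into mitotic or apoptotic. Tubulin, mitochondrial-mass and membrane-permeability phenotypes are given as per cents of cells with healthy nuclei.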

[2] = tested on: Fibroblast; assay: Incucyte cell viability with human fibroblast; assay type: toxicity, cell-based; conditions: 10 µM, compound concentration 10 uM; also: filed as whole numbers so only -1 and 0 and 1 occur
[3] = 12 h, 1 µM, compound concentration 1 uM, replicate 1
[4] = 12 h, 1 µM, compound concentration 1 uM, replicate 2
[5] = 12 h, 10 µM, compound concentration 10 uM, replicate 1
[6] = 12 h, 10 µM, compound concentration 10 uM, replicate 2
[7] = 24 h, 1 µM, compound concentration 1 uM, replicate 1
[8] = 24 h, 1 µM, compound concentration 1 uM, replicate 2
[9] = 24 h, 10 µM, compound concentration 10 uM, replicate 1
[10] = 24 h, 10 µM, compound concentration 10 uM, replicate 2
[11] = 48 h, 1 µM, compound concentration 1 uM, replicate 1
[12] = 48 h, 1 µM, compound concentration 1 uM, replicate 2
[13] = 48 h, 10 µM, compound concentration 10 uM, replicate 1
[14] = 48 h, 10 µM, compound concentration 10 uM, replicate 2

Compound: Nc1nc2c(c(N3CCNCC3)n1)CCC1=C2[C@@H]2CCCC[C@@H]2O1
- Population Apoptotic (%) [1, 3]: 34%
- Population Fragmented Nuclei (%) [1, 3]: 14%
- Population Healthy Nuclei (%) [1, 3]: 66%
- Population Hoechst High Intensity Objects (%) [1, 3]: 7%
- Population Membrane Permeable-Phenotype (%) [1, 3]: 4%
- Population Mitochondria Different-Phenotype (%) [1, 3]: 9%
- Population Mitotic Cells (%) [1, 3]: 65%
- Population Normal (%) [1, 3]: 92%
- Population Tubulin-Different-Phenotype (%) [1, 3]: 7%
- Total Cell Count [1, 3]: 167
- Population Apoptotic (%) [1, 4]: 0%
- Population Fragmented Nuclei (%) [1, 4]: 20%
- Population Healthy Nuclei (%) [1, 4]: 61%
- Population Hoechst High Intensity Objects (%) [1, 4]: 15%
- Population Membrane Permeable-Phenotype (%) [1, 4]: 8%
- Population Mitochondria Different-Phenotype (%) [1, 4]: 27%
- Population Mitotic Cells (%) [1, 4]: 100%
- Population Normal (%) [1, 4]: 84%
- Population Pyknosed Nuclei (%) [1, 4]: 18%
- Population Tubulin-Different-Phenotype (%) [1, 4]: 21%
- Total Cell Count [1, 4]: 71
- Population Apoptotic (%) [1, 5]: 26%
- Population Fragmented Nuclei (%) [1, 5]: 13%
- Population Healthy Nuclei (%) [1, 5]: 62%
- Population Hoechst High Intensity Objects (%) [1, 5]: 9%
- Population Membrane Permeable-Phenotype (%) [1, 5]: 11%
- Population Mitochondria Different-Phenotype (%) [1, 5]: 88%
- Population Mitotic Cells (%) [1, 5]: 73%
- Population Normal (%) [1, 5]: 90%
- Population Pyknosed Nuclei (%) [1, 5]: 24%
- Population Tubulin-Different-Phenotype (%) [1, 5]: 93%
- Total Cell Count [1, 5]: 135
- Population Apoptotic (%) [1, 6]: 27%
- Population Fragmented Nuclei (%) [1, 6]: 9%
- Population Healthy Nuclei (%) [1, 6]: 68%
- Population Hoechst High Intensity Objects (%) [1, 6]: 3%
- Population Membrane Permeable-Phenotype (%) [1, 6]: 25%
- Population Mitochondria Different-Phenotype (%) [1, 6]: 87%
- Population Mitotic Cells (%) [1, 6]: 72%
- Population Normal (%) [1, 6]: 96%
- Population Pyknosed Nuclei (%) [1, 6]: 21%
- Population Tubulin-Different-Phenotype (%) [1, 6]: 92%
- Total Cell Count [1, 6]: 106
- Population Apoptotic (%) [1, 7]: 39%
- Population Fragmented Nuclei (%) [1, 7]: 15%
- Population Healthy Nuclei (%) [1, 7]: 65%
- Population Hoechst High Intensity Objects (%) [1, 7]: 4%
- Population Membrane Permeable-Phenotype (%) [1, 7]: 7%
- Population Mitochondria Different-Phenotype (%) [1, 7]: 4%
- Population Mitotic Cells (%) [1, 7]: 60%
- Population Normal (%) [1, 7]: 95%
- Population Pyknosed Nuclei (%) [1, 7]: 19%
- Population Tubulin-Different-Phenotype (%) [1, 7]: 3%
- Total Cell Count [1, 7]: 203
- Population Apoptotic (%) [1, 8]: 20%
- Population Fragmented Nuclei (%) [1, 8]: 22%
- Population Healthy Nuclei (%) [1, 8]: 57%
- Population Hoechst High Intensity Objects (%) [1, 8]: 8%
- Population Membrane Permeable-Phenotype (%) [1, 8]: 6%
- Population Mitochondria Different-Phenotype (%) [1, 8]: 20%
- Population Mitotic Cells (%) [1, 8]: 80%
- Population Normal (%) [1, 8]: 91%
- Population Pyknosed Nuclei (%) [1, 8]: 20%
- Population Tubulin-Different-Phenotype (%) [1, 8]: 16%
- Total Cell Count [1, 8]: 82
- Population Apoptotic (%) [1, 9]: 40%
- Population Fragmented Nuclei (%) [1, 9]: 11%
- Population Healthy Nuclei (%) [1, 9]: 45%
- Population Hoechst High Intensity Objects (%) [1, 9]: 14%
- Population Membrane Permeable-Phenotype (%) [1, 9]: 16%
- Population Mitochondria Different-Phenotype (%) [1, 9]: 85%
- Population Mitotic Cells (%) [1, 9]: 59%
- Population Normal (%) [1, 9]: 85%
- Population Pyknosed Nuclei (%) [1, 9]: 43%
- Population Tubulin-Different-Phenotype (%) [1, 9]: 75%
- Total Cell Count [1, 9]: 140
- Population Apoptotic (%) [1, 10]: 33%
- Population Fragmented Nuclei (%) [1, 10]: 8%
- Population Healthy Nuclei (%) [1, 10]: 46%
- Population Hoechst High Intensity Objects (%) [1, 10]: 2%
- Population Membrane Permeable-Phenotype (%) [1, 10]: 22%
- Population Mitochondria Different-Phenotype (%) [1, 10]: 79%
- Population Mitotic Cells (%) [1, 10]: 66%
- Population Normal (%) [1, 10]: 97%
- Population Pyknosed Nuclei (%) [1, 10]: 45%
- Population Tubulin-Different-Phenotype (%) [1, 10]: 69%
- Total Cell Count [1, 10]: 109
- Population Apoptotic (%) [1, 11]: 31%
- Population Fragmented Nuclei (%) [1, 11]: 8%
- Population Healthy Nuclei (%) [1, 11]: 78%
- Population Hoechst High Intensity Objects (%) [1, 11]: 5%
- Population Membrane Permeable-Phenotype (%) [1, 11]: 3%
- Population Mitochondria Different-Phenotype (%) [1, 11]: 5%
- Population Mitotic Cells (%) [1, 11]: 68%
- Population Normal (%) [1, 11]: 94%
- Population Pyknosed Nuclei (%) [1, 11]: 13%
- Population Tubulin-Different-Phenotype (%) [1, 11]: 5%
- Total Cell Count [1, 11]: 299
- Population Apoptotic (%) [1, 12]: 40%
- Population Fragmented Nuclei (%) [1, 12]: 19%
- Population Healthy Nuclei (%) [1, 12]: 65%
- Population Hoechst High Intensity Objects (%) [1, 12]: 9%
- Population Membrane Permeable-Phenotype (%) [1, 12]: 4%
- Population Mitochondria Different-Phenotype (%) [1, 12]: 17%
- Population Mitotic Cells (%) [1, 12]: 60%
- Population Normal (%) [1, 12]: 90%
- Population Pyknosed Nuclei (%) [1, 12]: 14%
- Population Tubulin-Different-Phenotype (%) [1, 12]: 13%
- Total Cell Count [1, 12]: 113
- Population Apoptotic (%) [1, 13]: 62%
- Population Fragmented Nuclei (%) [1, 13]: 19%
- Population Healthy Nuclei (%) [1, 13]: 32%
- Population Hoechst High Intensity Objects (%) [1, 13]: 18%
- Population Membrane Permeable-Phenotype (%) [1, 13]: 8%
- Population Mitochondria Different-Phenotype (%) [1, 13]: 76%
- Population Mitotic Cells (%) [1, 13]: 37%
- Population Normal (%) [1, 13]: 81%
- Population Pyknosed Nuclei (%) [1, 13]: 48%
- Population Tubulin-Different-Phenotype (%) [1, 13]: 63%
- Total Cell Count [1, 13]: 175
- Population Apoptotic (%) [1, 14]: 48%
- Population Fragmented Nuclei (%) [1, 14]: 9%
- Population Healthy Nuclei (%) [1, 14]: 40%
- Population Hoechst High Intensity Objects (%) [1, 14]: 12%
- Population Membrane Permeable-Phenotype (%) [1, 14]: 21%
- Population Mitochondria Different-Phenotype (%) [1, 14]: 78%
- Population Mitotic Cells (%) [1, 14]: 51%
- Population Normal (%) [1, 14]: 87%
- Population Pyknosed Nuclei (%) [1, 14]: 50%
- Population Tubulin-Different-Phenotype (%) [1, 14]: 53%
- Total Cell Count [1, 14]: 133
- Growth Rate ([2]; 0 h, replicate number 1, timepoint 0 hours): 0
- Growth Rate ([2]; 6 h, replicate number 1, timepoint 6 hours): 1
- Growth Rate ([2]; 6 h, replicate number 2, timepoint 6 hours): 0
- Growth Rate ([2]; 12 h, replicate number 1, timepoint 12 hours): 0
- Growth Rate ([2]; 18 h, replicate number 1, timepoint 18 hours): 0
- Growth Rate ([2]; 24 h, replicate number 1, timepoint 24 hours): 0
